Test results published in ChEMBL document CHEMBL4196066, “Design and synthesis of furyl/thineyl pyrroloquinolones based on natural alkaloid perlolyrine, lead to the discovery of potent and selective PDE5 inhibitors” (Eur J Med Chem, 2018).

Assays:
[1] = target: T1, cGMP-specific 3',5'-cyclic phosphodiesterase (Homo sapiens, UniProt O76074); assay: Inhibition of N-terminal GST-tagged full length recombinant human PDE5A1 catalytic domain expressed in Baculovirus infected Sf9 insect cells using FAM-cGMP as substrate after 1 hr by fluorescence polarization assay
[2] = species on record: Homo sapiens; assay: Selectivity ratio of IC50 for N-terminal GST-tagged full length recombinant human PDE1A to IC50 for N-terminal GST-tagged full length recombinant human PDE5A1 catalytic domain
[3] = species on record: Homo sapiens; assay: Selectivity ratio of IC50 for N-terminal FLAG-tagged human PDE2A1 (2 to 941 residues) to IC50 for N-terminal GST-tagged full length recombinant human PDE5A1 catalytic domain
[4] = species on record: Homo sapiens; assay: Selectivity ratio of IC50 for N-terminal GST-tagged recombinant human PDE3B (592 end residues) to IC50 for N-terminal GST-tagged full length recombinant human PDE5A1 catalytic domain
[5] = species on record: Homo sapiens; assay: Selectivity ratio of IC50 for N-terminal GST-tagged full length recombinant human PDE4A1A to IC50 for N-terminal GST-tagged full length recombinant human PDE5A1 catalytic domain
[6] = species on record: Homo sapiens; assay: Selectivity ratio of IC50 for N-terminal GST-tagged full length recombinant human PDE6C to IC50 for N-terminal GST-tagged full length recombinant human PDE5A1 catalytic domain
[7] = target: Cone cGMP-specific 3',5'-cyclic phosphodiesterase subunit alpha' (Homo sapiens, UniProt P51160); assay: Inhibition of N-terminal GST-tagged full length recombinant human PDE6C expressed in Baculovirus infected Sf9 insect cells using […] as substrate after 1 hr by fluorescence polarization assay
Chain of Cone cGMP-specific 3',5'-cyclic phosphodiesterase subunit alpha' (P51160 whole entry): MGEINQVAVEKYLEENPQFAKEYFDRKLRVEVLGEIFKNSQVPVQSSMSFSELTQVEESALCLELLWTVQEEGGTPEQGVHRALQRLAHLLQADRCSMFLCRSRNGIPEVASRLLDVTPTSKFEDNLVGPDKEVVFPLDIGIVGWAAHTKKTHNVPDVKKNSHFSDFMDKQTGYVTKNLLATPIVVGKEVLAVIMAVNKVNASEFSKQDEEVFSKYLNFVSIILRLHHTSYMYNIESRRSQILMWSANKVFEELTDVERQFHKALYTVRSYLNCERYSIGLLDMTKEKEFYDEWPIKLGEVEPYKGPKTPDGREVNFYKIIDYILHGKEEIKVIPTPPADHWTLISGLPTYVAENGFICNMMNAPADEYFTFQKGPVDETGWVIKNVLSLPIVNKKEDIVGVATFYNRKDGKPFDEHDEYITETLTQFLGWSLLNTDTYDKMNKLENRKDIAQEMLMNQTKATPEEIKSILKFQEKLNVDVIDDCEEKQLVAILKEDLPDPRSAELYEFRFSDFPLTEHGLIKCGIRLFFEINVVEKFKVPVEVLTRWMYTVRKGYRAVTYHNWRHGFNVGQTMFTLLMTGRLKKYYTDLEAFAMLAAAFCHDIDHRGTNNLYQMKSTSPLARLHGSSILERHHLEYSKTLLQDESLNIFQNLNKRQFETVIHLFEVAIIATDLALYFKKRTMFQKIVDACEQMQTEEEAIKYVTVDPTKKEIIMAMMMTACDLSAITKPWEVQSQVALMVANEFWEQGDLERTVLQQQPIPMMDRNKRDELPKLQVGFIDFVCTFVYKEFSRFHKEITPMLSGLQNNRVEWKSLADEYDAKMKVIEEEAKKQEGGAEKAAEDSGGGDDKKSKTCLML

[8] = target: Dual specificity calcium/calmodulin-dependent 3',5'-cyclic nucleotide phosphodiesterase 1A (Homo sapiens) (UniProt P54750); assay: Inhibition of N-terminal GST-tagged full length recombinant human PDE1A expressed in Baculovirus infected Sf9 insect cells at 30 uM using FAM-cAMP as substrate after 1 hr by fluorescence polarization assay relative to control
Chain of Dual specificity calcium/calmodulin-dependent 3',5'-cyclic nucleotide phosphodiesterase 1A (Homo sapiens) (P54750 whole entry, the tested form may be a part): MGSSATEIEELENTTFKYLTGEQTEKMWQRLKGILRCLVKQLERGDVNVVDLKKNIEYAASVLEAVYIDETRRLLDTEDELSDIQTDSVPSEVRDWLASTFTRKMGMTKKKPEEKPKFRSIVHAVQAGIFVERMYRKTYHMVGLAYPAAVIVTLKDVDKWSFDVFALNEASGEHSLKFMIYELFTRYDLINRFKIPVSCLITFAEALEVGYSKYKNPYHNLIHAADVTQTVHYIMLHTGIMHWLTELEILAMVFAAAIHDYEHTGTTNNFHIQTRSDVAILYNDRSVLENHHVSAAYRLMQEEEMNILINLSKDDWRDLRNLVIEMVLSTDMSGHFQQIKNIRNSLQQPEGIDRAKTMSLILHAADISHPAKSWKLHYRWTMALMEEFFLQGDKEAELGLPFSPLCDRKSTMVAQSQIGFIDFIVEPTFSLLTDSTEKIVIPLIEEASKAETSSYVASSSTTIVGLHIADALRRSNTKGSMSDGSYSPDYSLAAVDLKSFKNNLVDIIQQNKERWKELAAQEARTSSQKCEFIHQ

[9] = target: cGMP-dependent 3',5'-cyclic phosphodiesterase (Homo sapiens) (UniProt O00408); assay: Inhibition of N-terminal FLAG-tagged human PDE2A1 (2 to 941 residues) expressed in Baculovirus infected Sf9 insect cells at 30 uM using FAM-cAMP as substrate after 1 hr by fluorescence polarization assay relative to control
Chain of cGMP-dependent 3',5'-cyclic phosphodiesterase (Homo sapiens) (O00408 whole entry, the tested form may be a part): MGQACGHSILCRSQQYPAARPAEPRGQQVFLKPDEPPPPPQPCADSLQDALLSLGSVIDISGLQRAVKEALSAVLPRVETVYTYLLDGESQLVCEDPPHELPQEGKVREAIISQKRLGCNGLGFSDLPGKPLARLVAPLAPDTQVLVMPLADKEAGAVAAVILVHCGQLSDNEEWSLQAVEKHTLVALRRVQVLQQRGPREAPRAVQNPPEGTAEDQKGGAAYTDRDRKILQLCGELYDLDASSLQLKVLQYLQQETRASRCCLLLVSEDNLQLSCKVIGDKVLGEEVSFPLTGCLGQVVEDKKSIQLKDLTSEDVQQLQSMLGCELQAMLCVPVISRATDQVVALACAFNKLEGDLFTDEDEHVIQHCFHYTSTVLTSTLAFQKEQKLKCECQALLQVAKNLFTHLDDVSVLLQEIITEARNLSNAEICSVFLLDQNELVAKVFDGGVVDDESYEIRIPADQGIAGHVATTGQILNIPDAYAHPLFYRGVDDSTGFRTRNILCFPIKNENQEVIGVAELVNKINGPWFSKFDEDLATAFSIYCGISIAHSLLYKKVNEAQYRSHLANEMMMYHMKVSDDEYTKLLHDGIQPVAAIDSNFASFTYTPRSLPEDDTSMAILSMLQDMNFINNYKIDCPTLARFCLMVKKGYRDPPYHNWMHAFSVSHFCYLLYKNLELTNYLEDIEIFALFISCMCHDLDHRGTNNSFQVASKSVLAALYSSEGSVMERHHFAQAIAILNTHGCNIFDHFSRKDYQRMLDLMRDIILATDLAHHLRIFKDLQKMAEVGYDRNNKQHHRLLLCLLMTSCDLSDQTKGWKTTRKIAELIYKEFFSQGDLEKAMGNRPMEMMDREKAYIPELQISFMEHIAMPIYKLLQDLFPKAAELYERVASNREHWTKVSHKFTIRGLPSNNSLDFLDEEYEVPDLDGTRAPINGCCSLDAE

[10] = target: cGMP-inhibited 3',5'-cyclic phosphodiesterase 3B (Homo sapiens) (UniProt Q13370); assay: Inhibition of N-terminal GST-tagged recombinant human PDE3B (592 end residues) expressed in Baculovirus infected Sf9 insect cells at 30 uM using FAM-cAMP as substrate after 1 hr by fluorescence polarization assay relative to control
Chain of cGMP-inhibited 3',5'-cyclic phosphodiesterase 3B (Homo sapiens) (Q13370 whole entry, looked up): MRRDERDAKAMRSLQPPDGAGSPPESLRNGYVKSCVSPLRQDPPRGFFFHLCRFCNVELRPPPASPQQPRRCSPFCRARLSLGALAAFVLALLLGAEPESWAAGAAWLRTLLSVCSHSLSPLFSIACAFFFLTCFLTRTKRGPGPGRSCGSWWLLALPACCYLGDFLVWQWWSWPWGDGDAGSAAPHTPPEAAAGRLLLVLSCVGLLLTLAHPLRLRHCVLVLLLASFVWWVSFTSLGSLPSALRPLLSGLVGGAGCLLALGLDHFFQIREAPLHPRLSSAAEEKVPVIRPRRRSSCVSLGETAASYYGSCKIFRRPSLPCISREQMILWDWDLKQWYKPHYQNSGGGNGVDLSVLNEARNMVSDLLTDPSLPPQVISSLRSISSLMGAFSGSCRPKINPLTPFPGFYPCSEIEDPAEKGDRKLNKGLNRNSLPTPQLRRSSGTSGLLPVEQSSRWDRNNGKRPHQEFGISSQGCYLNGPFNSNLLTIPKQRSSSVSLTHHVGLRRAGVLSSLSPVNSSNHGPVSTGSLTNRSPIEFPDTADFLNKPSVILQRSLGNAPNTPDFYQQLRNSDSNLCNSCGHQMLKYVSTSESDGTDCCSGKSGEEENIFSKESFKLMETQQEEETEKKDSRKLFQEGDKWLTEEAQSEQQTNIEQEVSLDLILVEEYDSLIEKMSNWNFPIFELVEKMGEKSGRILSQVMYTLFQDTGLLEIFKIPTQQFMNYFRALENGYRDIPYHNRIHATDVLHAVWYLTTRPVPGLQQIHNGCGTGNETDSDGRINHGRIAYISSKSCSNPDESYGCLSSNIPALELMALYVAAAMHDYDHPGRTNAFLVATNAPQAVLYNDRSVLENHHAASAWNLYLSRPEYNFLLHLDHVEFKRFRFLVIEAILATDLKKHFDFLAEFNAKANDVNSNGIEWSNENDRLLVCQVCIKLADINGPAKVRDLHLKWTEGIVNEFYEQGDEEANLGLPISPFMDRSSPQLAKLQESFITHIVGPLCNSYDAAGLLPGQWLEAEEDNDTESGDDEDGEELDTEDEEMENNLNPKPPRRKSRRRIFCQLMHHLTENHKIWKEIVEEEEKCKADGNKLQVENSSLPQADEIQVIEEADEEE

[11] = target: 3',5'-cyclic-AMP phosphodiesterase 4A (Homo sapiens) (UniProt P27815); assay: Inhibition of N-terminal GST-tagged full length recombinant human PDE4A1A expressed in Baculovirus infected Sf9 insect cells at 8 uM using FAM-cAMP as substrate after 1 hr by fluorescence polarization assay relative to control
Chain of 3',5'-cyclic-AMP phosphodiesterase 4A (Homo sapiens) (P27815 whole entry): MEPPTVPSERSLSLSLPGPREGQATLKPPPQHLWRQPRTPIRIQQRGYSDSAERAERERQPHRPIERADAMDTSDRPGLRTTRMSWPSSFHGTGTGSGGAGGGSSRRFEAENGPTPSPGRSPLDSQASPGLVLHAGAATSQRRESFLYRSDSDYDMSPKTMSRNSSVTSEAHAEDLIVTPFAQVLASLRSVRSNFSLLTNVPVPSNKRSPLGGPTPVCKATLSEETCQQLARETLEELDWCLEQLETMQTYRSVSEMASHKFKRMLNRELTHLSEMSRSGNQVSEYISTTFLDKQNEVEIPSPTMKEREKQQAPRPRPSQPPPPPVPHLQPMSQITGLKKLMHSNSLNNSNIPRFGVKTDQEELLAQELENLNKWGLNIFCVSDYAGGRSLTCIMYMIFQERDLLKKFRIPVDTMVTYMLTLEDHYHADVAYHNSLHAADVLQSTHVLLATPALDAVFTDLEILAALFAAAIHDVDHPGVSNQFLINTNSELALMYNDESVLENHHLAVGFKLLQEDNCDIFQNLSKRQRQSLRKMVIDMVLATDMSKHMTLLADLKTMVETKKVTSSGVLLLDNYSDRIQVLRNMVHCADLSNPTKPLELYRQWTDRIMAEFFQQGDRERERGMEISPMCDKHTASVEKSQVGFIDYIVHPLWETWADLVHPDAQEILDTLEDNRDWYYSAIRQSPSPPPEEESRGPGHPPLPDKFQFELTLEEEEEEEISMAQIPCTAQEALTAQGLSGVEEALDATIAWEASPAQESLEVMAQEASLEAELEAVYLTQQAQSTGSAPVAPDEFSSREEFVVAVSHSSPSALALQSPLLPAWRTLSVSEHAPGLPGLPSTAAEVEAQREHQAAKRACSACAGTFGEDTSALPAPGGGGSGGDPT

[12] = test system: Oryctolagus cuniculus; assay: Vasorelaxant activity in iv dosed New Zealand rabbit assessed as induction of ICP change in response to electrically pelvic nerve stimulation administered as bolus dose; format: functional
[13] = test system: Thoracic aorta; assay: Vasorelaxant activity in norepinephrine-pretreated New Zealand rabbit thoracic aorta assessed as increase in aortic relaxation at 10 uM measured after 15 mins relative to control; format: functional, Oryctolagus cuniculus; design: scale not given: the % may be the effect or the level left
How it was run: (§1)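 Thoracic aortic rings from New Zealand white rabbits were held in Krebs buffer at 2 g resting tension (0%) and equilibrated 2 h. Rings were contracted to maximum with 1 µM norepinephrine (100%). Compounds were added cumulatively at 15 min intervals, with tension recorded 15 min after each dose. Relaxation % = (max − recorded)/(max − 2 g) × 100; n = 1–2 rings.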

[14] = target: Dual specificity calcium/calmodulin-dependent 3',5'-cyclic nucleotide phosphodiesterase 1A (Homo sapiens) (UniProt P54750); assay: Inhibition of N-terminal GST-tagged full length recombinant human PDE1A expressed in Baculovirus infected Sf9 insect cells at 250 uM using FAM-cAMP as substrate after 1 hr by fluorescence polarization assay relative to control
[15] = target: cGMP-dependent 3',5'-cyclic phosphodiesterase (Homo sapiens) (UniProt O00408); assay: Inhibition of N-terminal FLAG-tagged human PDE2A1 (2 to 941 residues) expressed in Baculovirus infected Sf9 insect cells at 40 uM using FAM-cAMP as substrate after 1 hr by fluorescence polarization assay relative to control
[16] = target: cGMP-inhibited 3',5'-cyclic phosphodiesterase 3B (Homo sapiens) (UniProt Q13370); assay: Inhibition of N-terminal GST-tagged recombinant human PDE3B (592 end residues) expressed in Baculovirus infected Sf9 insect cells at 250 uM using FAM-cAMP as substrate after 1 hr by fluorescence polarization assay relative to control
[17] = target: 3',5'-cyclic-AMP phosphodiesterase 4A (Homo sapiens) (UniProt P27815); assay: Inhibition of N-terminal GST-tagged full length recombinant human PDE4A1A expressed in Baculovirus infected Sf9 insect cells at 50 uM using FAM-cAMP as substrate after 1 hr by fluorescence polarization assay relative to control
[18] = target: Dual specificity calcium/calmodulin-dependent 3',5'-cyclic nucleotide phosphodiesterase 1A (Homo sapiens) (UniProt P54750); assay: Inhibition of N-terminal GST-tagged full length recombinant human PDE1A expressed in Baculovirus infected Sf9 insect cells at 12.5 uM using FAM-cAMP as substrate after 1 hr by fluorescence polarization assay relative to control
[19] = target: cGMP-dependent 3',5'-cyclic phosphodiesterase (Homo sapiens) (UniProt O00408); assay: Inhibition of N-terminal FLAG-tagged human PDE2A1 (2 to 941 residues) expressed in Baculovirus infected Sf9 insect cells at 12.5 uM using FAM-cAMP as substrate after 1 hr by fluorescence polarization assay relative to control
[20] = target: cGMP-inhibited 3',5'-cyclic phosphodiesterase 3B (Homo sapiens) (UniProt Q13370); assay: Inhibition of N-terminal GST-tagged recombinant human PDE3B (592 end residues) expressed in Baculovirus infected Sf9 insect cells at 12.5 uM using FAM-cAMP as substrate after 1 hr by fluorescence polarization assay relative to control
[21] = target: 3',5'-cyclic-AMP phosphodiesterase 4A (Homo sapiens) (UniProt P27815); assay: Inhibition of N-terminal GST-tagged full length recombinant human PDE4A1A expressed in Baculovirus infected Sf9 insect cells at 3 uM using FAM-cAMP as substrate after 1 hr by fluorescence polarization assay relative to control
[22] = target: Dual specificity calcium/calmodulin-dependent 3',5'-cyclic nucleotide phosphodiesterase 1A (Homo sapiens) (UniProt P54750); assay: Inhibition of N-terminal GST-tagged full length recombinant human PDE1A expressed in Baculovirus infected Sf9 insect cells at 25 uM using FAM-cAMP as substrate after 1 hr by fluorescence polarization assay relative to control
[23] = target: cGMP-dependent 3',5'-cyclic phosphodiesterase (Homo sapiens) (UniProt O00408); assay: Inhibition of N-terminal FLAG-tagged human PDE2A1 (2 to 941 residues) expressed in Baculovirus infected Sf9 insect cells at 25 uM using FAM-cAMP as substrate after 1 hr by fluorescence polarization assay relative to control
[24] = target: cGMP-inhibited 3',5'-cyclic phosphodiesterase 3B (Homo sapiens) (UniProt Q13370); assay: Inhibition of N-terminal GST-tagged recombinant human PDE3B (592 end residues) expressed in Baculovirus infected Sf9 insect cells at 25 uM using FAM-cAMP as substrate after 1 hr by fluorescence polarization assay relative to control
[25] = target: 3',5'-cyclic-AMP phosphodiesterase 4A (Homo sapiens) (UniProt P27815); assay: Inhibition of N-terminal GST-tagged full length recombinant human PDE4A1A expressed in Baculovirus infected Sf9 insect cells at 6 uM using FAM-cAMP as substrate after 1 hr by fluorescence polarization assay relative to control
[26] = test system: Thoracic aorta; assay: Vasorelaxant activity in norepinephrine-pretreated New Zealand rabbit thoracic aorta assessed as increase in aortic relaxation at 1 uM measured after 15 mins relative to control; format: functional, Oryctolagus cuniculus; design: scale not given: the % may be the effect or the level left; how it was run: as §1
[27] = target: Dual specificity calcium/calmodulin-dependent 3',5'-cyclic nucleotide phosphodiesterase 1A (Homo sapiens) (UniProt P54750); assay: Inhibition of N-terminal GST-tagged full length recombinant human PDE1A expressed in Baculovirus infected Sf9 insect cells at 5.5 uM using FAM-cAMP as substrate after 1 hr by fluorescence polarization assay relative to control
[28] = target: cGMP-dependent 3',5'-cyclic phosphodiesterase (Homo sapiens) (UniProt O00408); assay: Inhibition of N-terminal FLAG-tagged human PDE2A1 (2 to 941 residues) expressed in Baculovirus infected Sf9 insect cells at 5.5 uM using FAM-cAMP as substrate after 1 hr by fluorescence polarization assay relative to control
[29] = target: cGMP-inhibited 3',5'-cyclic phosphodiesterase 3B (Homo sapiens) (UniProt Q13370); assay: Inhibition of N-terminal GST-tagged recombinant human PDE3B (592 end residues) expressed in Baculovirus infected Sf9 insect cells at 5.5 uM using FAM-cAMP as substrate after 1 hr by fluorescence polarization assay relative to control
[30] = target: 3',5'-cyclic-AMP phosphodiesterase 4A (Homo sapiens) (UniProt P27815); assay: Inhibition of N-terminal GST-tagged full length recombinant human PDE4A1A expressed in Baculovirus infected Sf9 insect cells at 1 uM using FAM-cAMP as substrate after 1 hr by fluorescence polarization assay relative to control
[31] = target: T1, cGMP-specific 3',5'-cyclic phosphodiesterase; assay: Inhibition of PDE5 (unknown origin)
[32] = target: Dual specificity calcium/calmodulin-dependent 3',5'-cyclic nucleotide phosphodiesterase 1A (Homo sapiens) (UniProt P54750); assay: Inhibition of N-terminal GST-tagged full length recombinant human PDE1A expressed in Baculovirus infected Sf9 insect cells at 6 uM using FAM-cAMP as substrate after 1 hr by fluorescence polarization assay relative to control
[33] = target: cGMP-dependent 3',5'-cyclic phosphodiesterase (Homo sapiens) (UniProt O00408); assay: Inhibition of N-terminal FLAG-tagged human PDE2A1 (2 to 941 residues) expressed in Baculovirus infected Sf9 insect cells at 6 uM using FAM-cAMP as substrate after 1 hr by fluorescence polarization assay relative to control
[34] = target: cGMP-inhibited 3',5'-cyclic phosphodiesterase 3B (Homo sapiens) (UniProt Q13370); assay: Inhibition of N-terminal GST-tagged recombinant human PDE3B (592 end residues) expressed in Baculovirus infected Sf9 insect cells at 6 uM using FAM-cAMP as substrate after 1 hr by fluorescence polarization assay relative to control
[35] = target: 3',5'-cyclic-AMP phosphodiesterase 4A (Homo sapiens) (UniProt P27815); assay: Inhibition of N-terminal GST-tagged full length recombinant human PDE4A1A expressed in Baculovirus infected Sf9 insect cells at 1.5 uM using FAM-cAMP as substrate after 1 hr by fluorescence polarization assay relative to control

SMILES	IC50 [1] [nM]	Ratio IC50 [2]	Ratio IC50 [3]	Ratio IC50 [4]	Ratio IC50 [5]	Ratio IC50 [6]	IC50 [7] [nM]	other results
CCc1ccc(C2c3[nH]c4ccccc4c(=O)c3CN2c2ncccn2)o1 (stereo unspecified)	3.14	> 10000	> 10000	> 10000	> 2500	2	6.2	inhibition [8]: 3.5%; inhibition [9]: 33%; inhibition [10]: 3.5%; inhibition [11]: 11%
CCCc1nn(C)c2c(=O)[nH]c(-c3cc(S(=O)(=O)N4CCN(C)CC4)ccc3OCC)nc12								ED50 [12]: 0.0143 mg/kg
CCc1ccc([C@H]2c3[nH]c4ccccc4c(=O)c3CN2c2ncc(-c3ccccn3)cn2)o1	0.97	> 10000	> 10000	> 10000	> 2500	3.9	3.8	Activity [13]: 30%; inhibition [18]: 7.5%; inhibition [19]: 51%; inhibition [20]: 10%; inhibition [21]: 12%
CCc1ccc(C2c3[nH]c4ccccc4c(=O)c3CN2c2ncc(-c3ccccn3)cn2)o1 (racemic)	0.54	> 10000	> 10000	> 10000	> 2500	4.3	2.3	Activity [26]: >90%; inhibition [27]: 2.5%; inhibition [28]: 10%; inhibition [29]: 8%; inhibition [30]: 5%
OCc1ccc(-c2nccc3c2[nH]c2ccccc23)o1 [PERLOLYRIN]								IC50 [31]: 9300 nM
OCc1ccoc1-c1nccc2c1[nH]c1ccccc12								IC50 [31]: 4900 nM
CCc1ccc(C2c3[nH]c4ccccc4c(=O)c3CN2c2ncc(-c3ccc(OC)cc3)cn2)s1 (stereo unspecified)	6.45							
CCc1ccc(C2c3[nH]c4ccccc4c(=O)c3CN2c2ncc(Br)cn2)s1 (stereo unspecified)	3.28							
CCc1ccc(C2c3[nH]c4ccccc4c(=O)c3CN2c2ncc(-c3ccc(OC)c(OC)c3)cn2)s1 (stereo unspecified)	1.25							

More lines, main results first:

IC50 [1] [nM]	Ratio IC50 [2]	Ratio IC50 [3]	Ratio IC50 [4]	Ratio IC50 [5]	Ratio IC50 [6]	IC50 [7] [nM]	SMILES	other results
0.67							CCc1ccc(C2c3[nH]c4ccccc4c(=O)c3CN2c2ncc(-c3cccnc3)cn2)s1 (stereo unspecified)	
0.82							CCc1ccc(C2c3[nH]c4ccccc4c(=O)c3CN2c2ncc(-c3cccnc3F)cn2)s1 (stereo unspecified)	
0.6							CCc1ccc(C2c3[nH]c4ccccc4c(=O)c3CN2c2ncc(-c3ccncc3)cn2)s1 (stereo unspecified)	
26.9	> 10000	> 1500	> 10000	> 2500	1.3	34.1	CCc1ccc([C@H]2c3[nH]c4ccccc4c(=O)c3CN2c2ncc(-c3ccccn3)cn2)s1	Activity [13]: 30%; inhibition [14]: 8%; inhibition [15]: 32%; inhibition [16]: 2%; inhibition [17]: 1%
2.85							CCc1ccc(C2c3[nH]c4ccccc4c(=O)c3CN2c2ccccn2)s1 (stereo unspecified)	
2.5	> 10000	> 10000	> 10000	> 2500	1.5	3.7	CCc1ccc(C2c3[nH]c4ccccc4c(=O)c3CN2c2ncccn2)s1 (stereo unspecified)	inhibition [22]: 3.5%; inhibition [23]: 37%; inhibition [24]: 2.5%; inhibition [25]: 8%
0.6	> 10000	> 10000	> 10000	> 2500	8	4.8	CCc1ccc(C2c3[nH]c4ccccc4c(=O)c3CN2c2ncc(-c3ccccn3)cn2)s1 (racemic)	Activity [26]: >90%; inhibition [32]: 2.5%; inhibition [33]: 7%; inhibition [34]: 2.5%; inhibition [35]: 3%
1.2							CCc1ccc(C2c3[nH]c4ccccc4c(=O)c3CN2c2ccc(-c3ccccn3)cn2)s1 (stereo unspecified)	
